Only some compounds are listed: those with a hit (about 2% of all), similar ones and a draw of the others.
UHRF1 binding: UHRF1 methyl-DNA binding inhibition | 370,000 compounds, 0.75% hits | Q96T88 | inhibition, % at 4.4 µM | UHRF1 binding to methylated oligo, TR-FRET | AID 687016; in the data active = inhibition above about 21%;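 note: UHRF1 SRA domain binding a hemimethylated CpG hairpin DNA probe; 0% = median of test compound wells and 100% = reference inhibitor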
ARFGAP1 inhibitor: inhibitors of rat ARFGAP1; Q62848; Arfgap1-stimulated ARF1 GTP hydrolysis, GDP FP detection; inhibition, % at 16.5 µM; 360,000 compounds, 0.26% hits; AID 651572;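 active = inhibition above a per-plate limit, mean inhibition of low control wells plus 3 SD, cut at about 25% in these data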;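 note: 0% = DMSO wells with enzyme and 100% = wells lacking Arfgap1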
Target sequence (Q62848 1-136 limits assumed): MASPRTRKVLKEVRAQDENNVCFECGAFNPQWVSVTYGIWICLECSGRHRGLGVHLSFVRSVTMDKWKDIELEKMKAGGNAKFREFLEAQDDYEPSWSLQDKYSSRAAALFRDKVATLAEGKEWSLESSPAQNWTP
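Material – truncated rat Arfgap1 GAP domain · Buffer or medium – HEPES-based buffer, pH 7.5 · Reagent – human ARF1(Δ1-17)-GTP substrate · Dosing – 16.5 µM single point, 1.26% DMSO · Schedule – GTP hydrolysis reaction 2 h at 25 °C · Technique – GDP detection by fluorescence polarization · Benchmarks – No-Arfgap1 wells (100%) versus DMSO full-reaction wells (0%) · Repeats – single replicate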
TCR-CD3 inh: inhibitors of human TCR-CD3 interaction | 360,000 compounds, 0.37% hits | inhibition, % at 9.4 µM | TAMRA-labeled TCR probe fluorescence, biochemical; in the data active = inhibition above about 19%;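 note: recombinant mutant TCR 2C K166C tagged with TAMRA read by polarization; 0% = receptor in buffer alone and 100% = receptor with positive control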
ASAP1 inh: inhibitors of human ASAP1 ArfGAP activity. ASAP1-stimulated ARF1 GTP hydrolysis, GDP FP detection. inhibition, % at 16.5 µM. 360,000 compounds, 0.19% hits. AID 624377; in the data active = inhibition above about 25%;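 note: 0% = vehicle with enzyme and substrate and 100% = no enzyme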
Target sequence (Q9ULH1 325-724 limits assumed): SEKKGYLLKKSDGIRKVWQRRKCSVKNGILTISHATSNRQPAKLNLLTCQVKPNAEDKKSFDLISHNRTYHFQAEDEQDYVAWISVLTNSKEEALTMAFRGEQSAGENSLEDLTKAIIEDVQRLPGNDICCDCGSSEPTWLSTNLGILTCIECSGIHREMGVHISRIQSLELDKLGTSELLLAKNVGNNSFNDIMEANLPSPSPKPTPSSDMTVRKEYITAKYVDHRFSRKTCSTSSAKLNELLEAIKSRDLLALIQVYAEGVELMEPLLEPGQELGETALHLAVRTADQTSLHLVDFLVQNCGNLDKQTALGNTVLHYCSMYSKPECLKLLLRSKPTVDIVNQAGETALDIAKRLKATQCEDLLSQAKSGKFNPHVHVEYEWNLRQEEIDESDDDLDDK
MBD2 inh: blocks human MBD2 binding to methylated DNA; Q9UBB5; TR-FRET, MBD2 binding to methylated oligonucleotide; inhibition, % at 4.4 µM; 370,000 compounds, 0.31% hits; AID 686964; in the data active = inhibition above about 13%
LEDGF integ inh: blocks HIV-1 LEDGF/p75-dependent DNA integration; inhibition, % at 3.7 µM; TR-FRET IN-LEDGF/p75 DNA integration, Eu/Cy5; AID 743269; 370,000 compounds, 0.64% hits;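 active = inhibition above the screen-wide mean plus 3 SD, cut at about 13% in these data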;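 note: signal is the Cy5 over europium emission ratio at 671 and 618 nm; 0% = plate median of compound wells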
IN multimer act: HIV-1 integrase multimerization activation, counter-screen; 2,000 compounds, 17% hits; AID 1053131; TR-FRET HIV-1 integrase multimerization, biochemical; activation, % at 7.7 µM; shares compounds with LEDGF integ inh; in the data active = activation above about 8.9%
TR-FRET interf: TR-FRET optical interference, LEDGF/p75 integration counter-screen | shares compounds with LEDGF integ inh | TR-FRET optical interference counterscreen, HIV-1 IN multimerization | inhibition, % at 7.7 µM | 2,000 tested, under 10 active | AID 1053135;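 active = inhibition above the mean over all tested compounds plus 3 SD, which no compound reached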;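 note: 0% = integrase with antibodies and DMSO and 100% = antibodies without integrase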
IN-LEDGF confirm: LEDGF/p75-dependent HIV-1 integration inhibition, confirmation. shares compounds with LEDGF integ inh. TR-FRET LEDGF/p75-dependent HIV-1 integration, biochemical. inhibition, % at 3.7 µM. 2,000 compounds, 36% hits. AID 1053136; in the data active = inhibition above about 14%
* hit, by the source's call; · = not tested or not shown.

SMILES	UHRF1 binding	ARFGAP1 inhibitor	TCR-CD3 inh	ASAP1 inh	MBD2 inh	LEDGF integ inh	IN multimer act	TR-FRET interf	IN-LEDGF confirm
CS(=O)(=O)N(CC(=O)N1CCOCC1)c1cccc(F)c1	0.4	0.5	4.8	3.2	0.6	-2.2	·	·	·
CCOc1cc(C(=O)NC)cc(Br)c1OC	-0.7	3.7	-6.8	-5.5	1.1	-7.5	·	·	·
COC(=O)C1=C(N)N(c2ccc(F)cc2)C2=C(C(=O)CCC2)C1c1ccc2c(c1)OCO2 (stereo not given)	3.8	-0.7	-4.5	1.0	-1.8	18.3*	0.0	0.2	-9.9
O=C1CC(c2ccco2)CC(O)=C1C=Nc1cc(Cl)ccc1O (stereo not given)	21.1*	4.4	8.7	10.4	3.7	34.3*	5.3	-18.9	15.6*
Cc1cc(CNC(=O)Cn2cc([N+](=O)[O-])cn2)c2ccccc2n1	-2.4	0.9	-0.3	2.3	0.2	17.4*	-1.5	7.8	5.7
CC(=O)c1ccc(OC2(C)CCN(Cc3ccc4c(c3)OCCO4)C2)cc1 (stereo not given)	0.7	-1.2	-5.0	-5.8	3.2	14.8*	-3.3	16.5	-4.7
Cn1ccc2c(N(Cc3ccccc3)Cc3ccccc3)cc3c(c21)C1CCC3O1 (stereo not given)	-5.2	-7.6	-0.5	14.3	-10.4	19.7*	-1.2	4.2	-2.8
COc1ccc(OC)c(/C=N/Nc2nncn2/N=C/c2cc(OC)ccc2OC)c1	4.1	18.0	-3.0	10.0	3.2	38.8*	0.9	-4.5	2.0
O=C(O)c1ccc(/C=N/NC(=O)c2cc3ccccc3cc2O)cc1	2.8	-10.8	0.5	-14.5	3.0	-4.0	·	·	·
C=CCSC1=N/C(=C\c2cc(OCC)c(OC(C)=O)c([N+](=O)[O-])c2)C(=O)S1	18.7	-15.6	5.7	-8.8	-1.6	32.4*	0.5	-2.5	3.2
COc1ccccc1CNC(=O)NC1CCN(CC(=O)Nc2ccc3c(c2)OCCO3)CC1	-1.8	·	·	·	-6.3	7.5	·	·	·
O=C(NC1CCCCC1)c1ccc2ccccc2c1O	-0.4	-12.0	3.0	2.1	3.0	-4.1	·	·	·
O=S1(=O)c2c(cccc2N2CCSCC2)Oc2ccccc2CN1Cc1cn(Cc2ccc(C(F)(F)F)cc2)nn1	0.2	·	·	·	-6.5	3.3	·	·	·
S=C1SCCCN1Cc1ccc(Cl)cc1	5.2	11.3	-2.6	-4.6	1.8	-3.8	·	·	·
CN(C)S(=O)(=O)N1CCN(C(=O)N(c2ccccc2)c2ccccc2)CC1	2.6	-3.9	-8.8	5.3	3.0	70.7*	-0.2	1.0	-0.5
CCCCn1c(N)c(N(CCOC)C(=O)c2ccc(N3CCCC3)c([N+](=O)[O-])c2)c(=O)[nH]c1=O	-6.9	8.0	0.2	-2.4	-6.8	27.5*	0.4	-1.9	2.3
Fc1cccc(F)c1-n1c(CN2CCCCC2)csc1=S	0.0	12.0	-3.0	3.7	-3.7	3.4	·	·	·
C=CCSc1nc2sc3c(c2c(=O)n1-c1ccc(C)cc1)CCN(C)C3	1.7	2.7	-2.9	4.0	2.9	34.0*	-1.4	5.0	-5.5
COC(=O)Cc1ccc(NC(=S)Nc2ccc(N3CCOCC3)cc2)cc1	-1.4	-3.2	2.7	-0.7	-1.2	13.5*	1.3	-6.5	-2.5
Cc1csc(SC(C)C(=O)Nc2ccccc2C)n1 (stereo not given)	-1.8	-0.1	3.9	-17.9	-0.8	-2.7	·	·	·
CN(C)S(=O)(=O)c1cccc(NC(=S)N/N=C/c2ccc(O)c(O)c2O)c1	14.7	-5.0	50.6*	-1.3	3.6	55.3*	18.9*	-67.2	41.4*
CC1(C(=O)Nc2ccc3nc[nH]c3c2)CCN1C(=O)C1(c2ccccc2)CCCC1 (stereo not given)	-1.7	-2.3	12.3	3.4	-0.2	24.6*	-1.7	8.6	-4.0
Cc1ccc(C(=O)OCC(=O)Nc2ccccc2C(F)(F)F)cc1S(=O)(=O)N1CCCCC1	-0.3	3.3	-5.0	-13.7	-0.3	-1.2	·	·	·
COC(=O)[C@]12C[C@H](CC(=O)N3CCN(C(=O)C4CC4)CC3)C(=O)N(CCC3=CCCCC3)C1=C[C@H](C1CCCC1)O[C@@H]2C	0.5	·	·	·	7.1	-3.8	·	·	·
CCN1C(=O)[C@H]2[C@H]3CN=C(SCC(=O)c4ccccc4)N3[C@@](C)(C(=O)OC)[C@H]2C1=O	-2.9	-6.6	2.2	-7.4	2.6	1.5	·	·	·
SMILES	UHRF1 binding	ARFGAP1 inhibitor	TCR-CD3 inh	ASAP1 inh	MBD2 inh	LEDGF integ inh	IN multimer act	TR-FRET interf	IN-LEDGF confirm
Cc1nc2sc(C(=O)NCc3nccs3)c(N)c2c(C)c1Cl	-1.0	·	·	·	-6.3	1.9	·	·	·
O=C(NCc1cccs1)O[C@H]1CC[C@@]23CCCN2C(=O)CCC[C@H]3C1	-1.9	·	·	·	1.7	3.4	·	·	·
COc1ccccc1C(=O)NCCC(=O)Nc1ccncc1	0.3	-7.8	12.4	6.6	-0.2	3.2	·	·	·
C[C@H]1[C@@H](OC(=O)NCc2cccnc2)CC[C@@]23CCCN2C(=O)CCC[C@@H]13	-3.5	·	·	·	-5.0	-1.1	·	·	·
CC(C)NC(=O)CCCn1cc([N+](=O)[O-])cn1	5.6	-9.6	3.2	-6.8	2.6	6.8	·	·	·
O=C1c2cccc(Cl)c2C(=O)c2c1cccc2N1CCCC1	14.2	-7.1	-7.3	2.7	-2.8	32.2*	1.1	-5.6	-8.7
O=C(COCc1ccccc1)NC1CCCCN(Cc2ccc(Cl)cc2)C1=O (stereo not given)	-2.7	·	·	·	1.6	-3.4	·	·	·
CCOC(=O)COc1ccc(S(=O)(=O)N2CCN(c3ccccc3F)CC2)cc1	5.0	-0.4	-1.2	15.4	11.1	0.0	·	·	·
Nc1nnnn1CC(=O)N/N=C/c1cc([N+](=O)[O-])ccc1Cl	-3.7	6.3	10.4	5.2	-1.5	3.6	·	·	·
CN(CCOc1ccc(-c2ccn(S(=O)(=O)c3cccc4ccccc34)n2)cc1)c1ccccn1	-1.1	-0.6	0.6	21.0	1.4	-0.3	·	·	·
O=S1(=O)N[C@H](Cc2ccccc2)COc2cccc(N3CCCCC3)c21	22.5*	8.2	-8.1	2.3	7.4	38.6*	-1.1	5.5	-0.5
O=C(Cn1cc(COC(=O)c2c3ccccc3cc3ccccc23)nn1)c1ccc(O)cc1	20.1	2.0	-6.5	6.0	9.9	-6.0	·	·	·
COc1ccccc1N1CCN(Cc2nc(N)nc(Nc3ccc(C)c(Cl)c3)n2)CC1	-3.4	16.4	-3.7	-55.8	-4.9	13.5*	1.8	-9.2	4.9
COc1ccc(-c2cc3ncc(C(C)=O)c(C)n3n2)cc1	0.7	5.6	8.5	-4.6	0.8	24.9*	0.0	-0.2	-0.6
